In brackets after ≈: the same amount, converted by molar mass. Where only a bound is given, the exact number is not on record here.

Here are results for 17 molecules from ChEMBL document CHEMBL1139333, “Search for new pharmacophores for antimalarial activity. Part I: synthesis and antimalarial activity of new 2-methyl-6-ureido-4-quinolinamides” (Bioorg Med Chem, 2009).

One experiment relates to Enterococcus faecalis. The experiment is described as follows: Antibacterial activity against Streptococcus faecalis after 24 hrs by NCCLS method. It counts as functional. The essentials: (§1)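 Bacteria grown on nutrient agar at 37 °C for 24 h, then suspended in normal saline with 0.05% Tween 20 at about […] cells/mL (0.5 McFarland). MIC by NCCLS broth microdilution in Mueller Hinton broth with twofold serial dilutions. Compounds were dissolved in DMSO at 1 mg/mL (stock). Growth, drug and blank controls were included.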

The subject of another experiment is Klebsiella pneumoniae. The experiment is described as follows: Antibacterial activity against Klebsiella pneumoniae after 24 hrs by NCCLS method. It counts as functional. Summed up: as §1
The next experiment deals with Escherichia coli. The experiment is described as follows: Antibacterial activity against Escherichia coli after 24 hrs by NCCLS method. Type of experiment: functional. Summed up:
as §1

For the next experiment, the system named is Pseudomonas aeruginosa. The experiment is described as follows: Antibacterial activity against Pseudomonas aeruginosa after 24 hrs by NCCLS method. Type of experiment: functional. The essentials: as §1
The test system of experiment [1] is Plasmodium falciparum. The experiment is described as follows: Antimalarial effect as schizonticidal activity against chloroquine-sensitive Plasmodium falciparum 3D7 after 40 hrs. Particulars: 3D7, 40 h.
Another experiment deals with Staphylococcus aureus. The experiment in a line: Antibacterial activity against Staphylococcus aureus after 24 hrs by NCCLS method. It counts as functional. Summed up: as §1
Experiment [2] in a line: Selectivity index, ratio of CC50 for african green monkey (Cercopithecus aethiops) Vero cells to IC50 for Plasmodium falciparum 3D7. It counts as functional.
The subject of experiment [3] is Plasmodium yoelii nigeriensis. The experiment is described as follows: Antimalarial activity at day 28 against Plasmodium yoelii nigeriensis MDR infected Swiss mice (Mus musculus) at 100 mg/kg peroral dose for 7 days. Type of experiment: functional. The note with it: route oral.
Experiment [4] has as its system Plasmodium falciparum. The experiment in a line: Antimalarial activity against chloroquine-sensitive Plasmodium falciparum 3D7 infected erythrocytes after 72 hrs by MSF assay. Particulars: 3D7, 72 h.
In experiment [5] the test system is Plasmodium yoelii nigeriensis. The experiment is described as follows: Antimalarial activity as parasitaemia against Plasmodium yoelii nigeriensis MDR infected Swiss mice (Mus musculus) at 100 mg/kg peroral dose over 4 days. The note with it: route oral.
Experiment [6] concerns Plasmodium yoelii. The experiment in a line: Antimalarial activity as parasitaemia after 28 days against chloroquine-resistant Plasmodium yoelii N67 infected Swiss mice (Mus musculus) at 50 mg/kg peroral dose over 4 days. Particulars: route oral. It counts as functional. The essentials:
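Swiss mice (25 g, either sex, n=5) infected on day 0 with 1 × 10⁶ P. yoelii N67 chloroquine-resistant parasitized cells. Test compounds were given orally as an aqueous suspension at 50 mg/kg from day 0 to 3; vehicle controls were run alongside. Parasitaemia was counted on tail-vein thin smears on days 4, 7, 14, 21 and 28, or until death.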

The test system of experiment [7] is Plasmodium yoelii. The experiment is described as follows: Antimalarial activity as parasitaemia after 28 days against chloroquine-resistant Plasmodium yoelii N67 infected Swiss mice (Mus musculus) at 50 mg/kg peroral dose over 7 days. Type of experiment: functional. The note with it: route oral.
Experiment [8] relates to Plasmodium yoelii. The experiment is described as follows: Antimalarial activity as reduced parasitaemia after 28 days against chloroquine-resistant Plasmodium yoelii N67 infected Swiss mice (Mus musculus) at 50 mg/kg peroral dose over 7 days. Type of experiment: functional. Also noted: scale not given: the % may be the effect or the level left. Particulars: route oral.

The test system of experiment [9] is Plasmodium yoelii nigeriensis. The experiment is described as follows: Antimalarial activity as reduced parasitaemia after 28 days against Plasmodium yoelii nigeriensis MDR infected Swiss mice (Mus musculus) at 100 mg/kg peroral dose over 4 days. It counts as functional. Also noted: scale not given: the % may be the effect or the level left. Particulars: route oral. Summed up: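 Swiss mice of either sex (25 g) inoculated on day 0 with 1 × 10⁶ P. yoelii nigeriensis MDR parasitized cells. Groups of five mice received an aqueous suspension orally at 100 mg/kg from day 0 to day 3. Five vehicle-only mice served as controls. Parasitemia was read from tail-vein thin blood smears on days 4, 7, 14, 21 and 28, or until death.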

Experiment [10] has as its system Plasmodium yoelii nigeriensis. The experiment in a line: Antimalarial activity day 28 against Plasmodium yoelii nigeriensis MDR infected Swiss mice (Mus musculus) as reduced parasitaemia at 100 mg/kg peroral dose for 7 days. It counts as functional. Also noted: scale not given: the % may be the effect or the level left. The note with it: route oral.

On to `Cc1cc(NC(=O)CN2CCN(C)CC2)c2cc(NC(=O)Nc3ccc(Br)cc3)ccc2n1`, for which the MIC (in general, the lowest concentration that inhibits growth of the organism) against Enterococcus faecalis came out at 6.25 µg/mL (≈ 12.2 µM); against Klebsiella pneumoniae, 6.25 µg/mL (≈ 12.2 µM); with Escherichia coli, 6.25 µg/mL (≈ 12.2 µM); against Pseudomonas aeruginosa, 1.56 µg/mL (≈ 3.05 µM); against Plasmodium falciparum [1] it was 1 µg/mL (≈ 1.96 µM).

As for `CCN1CCN(CC(=O)Nc2cc(C)nc3ccc(NC(=O)Nc4ccc(Cl)c(Cl)c4)cc23)CC1`, the figures for the MIC against Klebsiella pneumoniae, with Staphylococcus aureus and against Plasmodium falciparum [1] were 12.5 µg/mL (≈ 24.3 µM), 6.25 µg/mL (≈ 12.1 µM) and 0.5 µg/mL (≈ 0.97 µM), respectively.

In the case of `Cc1cc(NC(=O)CN2CCCCC2)c2cc(NC(=O)Nc3ccc(Cl)c(C(F)(F)F)c3)ccc2n1`, the “Selectivity Index” value in [2] turned out to be 76.5. In addition, the figures for the Activity in [3] and in experiment [5] were 13.83% and 0.27%, respectively. This molecule came in with an MIC against Plasmodium falciparum [1] of 0.25 µg/mL (≈ 0.481 µM). Moreover, the IC50 (as a rule, the concentration that gives 50% inhibition) with Plasmodium falciparum [4] stood at 0.0358 µg/mL (≈ 0.0689 µM).

Consider `CCN1CCN(CC(=O)Nc2cc(C)nc3ccc(NC(=O)Nc4cc(Cl)cc(Cl)c4)cc23)CC1`, for which the MIC was 6.25 µg/mL (≈ 12.1 µM) in the experiment on Klebsiella pneumoniae, 12.5 µg/mL (≈ 24.3 µM) against Escherichia coli, 3.12 µg/mL (≈ 6.05 µM) against Staphylococcus aureus and 0.5 µg/mL (≈ 0.97 µM) with Plasmodium falciparum [1].

`Cc1cc(NC(=O)c2ccco2)c2cc(NC(=O)Nc3ccc(C)c(Cl)c3)ccc2n1`: the “Selectivity Index” value in [2] is recorded as 524.7. Besides, the Activity in the experiment with Plasmodium yoelii [6] is 0.61%; in the experiment with Plasmodium yoelii [7], 21.1%. Further, in the experiment with Plasmodium falciparum [1], 0.5 µg/mL (≈ 1.15 µM) was the least that counted as inhibitory (MIC). For the same molecule, the IC50 in the experiment on Plasmodium falciparum [4] was 0.135 µg/mL (≈ 0.31 µM).

Consider `Cc1cc(NC(=O)c2ccccc2Cl)c2cc(NC(=O)Nc3cccc(C#N)c3)ccc2n1`, for which the “Selectivity Index” value in experiment [2] was 2401.9. In addition, the results for the Activity with Plasmodium yoelii [6] and in the experiment on Plasmodium yoelii [7] were 6.05% and 12.11%, respectively. In addition, 1 µg/mL (≈ 2.19 µM) was the least that counted as inhibitory against Plasmodium falciparum [1] (MIC). For the same molecule, inhibition in the experiment with Plasmodium falciparum [4] was half-maximal at 0.0284 µg/mL (≈ 0.0623 µM) (IC50).

Regarding GENTAMICIN, the MIC in the experiment with Enterococcus faecalis stood at 3.12 µg/mL; in the experiment with Klebsiella pneumoniae it was 25 µg/mL; with Pseudomonas aeruginosa it was 6.25 µg/mL; with Staphylococcus aureus it was 6.25 µg/mL.

Regarding `Cc1cc(NC(=O)c2ccccc2Cl)c2cc(NC(=O)Nc3ccc(C)c(Cl)c3)ccc2n1`, the “Selectivity Index” value in experiment [2] worked out at 205.1. Also, the Activity in the experiment with Plasmodium yoelii [6] is 2.15%; in the experiment on Plasmodium yoelii [7] it was 5.08%. This molecule also registered an MIC against Plasmodium falciparum [1] of 1 µg/mL (≈ 2.09 µM). Further, the IC50 in the experiment on Plasmodium falciparum [4] is 0.0445 µg/mL (≈ 0.0928 µM).

Regarding `Cc1cc(NC(=O)c2cccc(Cl)c2)c2cc(NC(=O)Nc3ccc(Cl)cc3)ccc2n1`, the MIC against Enterococcus faecalis turned out to be 12.5 µg/mL (≈ 26.9 µM); in the experiment with Klebsiella pneumoniae, 6.25 µg/mL (≈ 13.4 µM); in the experiment on Escherichia coli, 12.5 µg/mL (≈ 26.9 µM); with Pseudomonas aeruginosa, 1.56 µg/mL (≈ 3.35 µM); against Staphylococcus aureus, 3.12 µg/mL (≈ 6.7 µM); in the experiment on Plasmodium falciparum [1] it was 1 µg/mL (≈ 2.15 µM). This molecule also registered an IC50 in the experiment on Plasmodium falciparum [4] of 0.0144 µg/mL (≈ 0.0309 µM).

As to `Cc1cc(NC(=O)CN2CCN(C)CC2)c2cc(NC(=O)Nc3cc(Cl)cc(Cl)c3)ccc2n1`, the “Selectivity Index” value in experiment [2] is 4404.8. The Activity stood at 4.78% with Plasmodium yoelii [6] and 15.5% with Plasmodium yoelii [7]. Besides, the results for the MIC with Enterococcus faecalis, in the experiment with Escherichia coli and in the experiment with Plasmodium falciparum [1] were 3.12 µg/mL (≈ 6.23 µM), 1.56 µg/mL (≈ 3.11 µM) and 0.25 µg/mL (≈ 0.499 µM), respectively. Also, half-maximal inhibition in the experiment with Plasmodium falciparum [4] (IC50) was put at 0.0004 µg/mL (≈ 0.000798 µM).

Consider `Cc1cc(NC(=O)CN2CCN(C)CC2)c2cc(NC(=O)Nc3ccc(Cl)c(C(F)(F)F)c3)ccc2n1`, for which, in experiment [2], the “Selectivity Index” value amounted to 53.4. The Activity is reported as 2.28% in the experiment on Plasmodium yoelii [6] and 11% in the experiment with Plasmodium yoelii [7]. Further, the MIC in the experiment on Enterococcus faecalis stood at 3.1 µg/mL (≈ 5.79 µM); in the experiment on Klebsiella pneumoniae, 1.56 µg/mL (≈ 2.92 µM); against Escherichia coli, 1.56 µg/mL (≈ 2.92 µM); with Pseudomonas aeruginosa, 12.5 µg/mL (≈ 23.4 µM); against Staphylococcus aureus it was 6.25 µg/mL (≈ 11.7 µM); in the experiment with Plasmodium falciparum [1], 0.5 µg/mL (≈ 0.935 µM). The molecule further had an IC50 in the experiment with Plasmodium falciparum [4] of 0.0182 µg/mL (≈ 0.034 µM).

For `Cc1cc(NC(=O)CN2CCN(C)CC2)c2cc(NC(=O)Nc3ccc(Cl)c(Cl)c3)ccc2n1`, the Activity in the experiment on Plasmodium yoelii [6] worked out at 2.55%; in the experiment with Plasmodium yoelii [7] it was 1.5%; in the experiment on Plasmodium yoelii [8], 92.9%. Further, the MIC was 1.56 µg/mL (≈ 3.11 µM) against Enterococcus faecalis; 1.56 µg/mL (≈ 3.11 µM) in the experiment on Escherichia coli; 6.25 µg/mL (≈ 12.5 µM) in the experiment on Pseudomonas aeruginosa; 6.25 µg/mL (≈ 12.5 µM) with Staphylococcus aureus; 0.25 µg/mL (≈ 0.499 µM) with Plasmodium falciparum [1]. This molecule also showed an IC50 in the experiment on Plasmodium falciparum [4] of 0.0022 µg/mL (≈ 0.00439 µM).

Turning to `Cc1cc(NC(=O)CN2CCN(C)CC2)c2cc(NC(=O)Nc3ccc(C)c(Cl)c3)ccc2n1`, the Activity was 1.67% with Plasmodium yoelii [6] and 5.15% with Plasmodium yoelii [7]. The MIC in the experiment on Klebsiella pneumoniae was 12.5 µg/mL (≈ 26 µM); against Escherichia coli, 6.25 µg/mL (≈ 13 µM); in the experiment with Pseudomonas aeruginosa it was more than 50 µg/mL; against Plasmodium falciparum [1], 0.25 µg/mL (≈ 0.52 µM). In the experiment with Plasmodium falciparum [4], this molecule came in with an IC50 of 0.0033 µg/mL (≈ 0.00686 µM).

Regarding `Cc1cc(NC(=O)c2ccccc2Cl)c2cc(NC(=O)Nc3cccc(Cl)c3)ccc2n1`, the “Selectivity Index” value in experiment [2] stood at 32.1. The Activity in the experiment on Plasmodium yoelii [6] is on record as 4.23%; in the experiment on Plasmodium yoelii [7], 9.77%. Moreover, in the experiment on Plasmodium falciparum [1], inhibition of growth (MIC) required 0.5 µg/mL (≈ 1.07 µM). The same molecule yielded an IC50 in the experiment with Plasmodium falciparum [4] of 0.22 µg/mL (≈ 0.472 µM).

As to `Cc1cc(NC(=O)c2ccccc2)c2cc(NC(=O)Nc3cc(Cl)cc(Cl)c3)ccc2n1`, the MIC against Enterococcus faecalis was found to be 0.01 µg/mL (≈ 0.0215 µM); against Klebsiella pneumoniae, 0.04 µg/mL (≈ 0.086 µM); against Escherichia coli, 0.0025 µg/mL (≈ 0.00537 µM); in the experiment with Pseudomonas aeruginosa, 12.5 µg/mL (≈ 26.9 µM); against Plasmodium falciparum [1] it was 2 µg/mL (≈ 4.3 µM).

For `Cc1cc(NC(=O)CN2CCN(C)CC2)c2cc(NC(=O)Nc3cccc(Cl)c3)ccc2n1`, the “Selectivity Index” value in [2] was 549.7. Moreover, the figures for the Activity in experiment [3] and in [5] were 50% and 18.8%, respectively. The MIC against Plasmodium falciparum [1] turned out to be 0.25 µg/mL (≈ 0.535 µM). Further, in the experiment on Plasmodium falciparum [4], it took 0.013 µg/mL (≈ 0.0278 µM) to reach half-maximal inhibition (IC50).

For the molecule `Cc1cc(NC(=O)c2ccco2)c2cc(NC(=O)Nc3cccc(C#N)c3)ccc2n1`, the Activity in experiment [3] came out at 1.84%; in experiment [9] it was 100%; in [10] it was 91.29%; in experiment [5], 0%. The MIC in the experiment with Plasmodium falciparum [1] amounted to 0.5 µg/mL (≈ 1.22 µM). Moreover, half-maximal inhibition in the experiment on Plasmodium falciparum [4] (IC50) was put at 0.0004 µg/mL (≈ 0.000972 µM).
